Experimental findings from ChEMBL document CHEMBL1208682, “New quinoline derivatives: synthesis and investigation of antibacterial and antituberculosis properties” (2010) are described below.

What all share (assay type): functional
In one assay the test system is Staphylococcus aureus. Description: Antibacterial activity against Staphylococcus aureus ATCC 25923 after 3 to 4 days by serial plate dilution method. The conditions noted are these: for MIC: Staphylococcus aureus, ATCC 25923.
Assay [1] has as its system Mycobacterium tuberculosis. Description: Antituberculosis activity against Mycobacterium tuberculosis H37Rv ATCC 27294 after 7 days using resazurin dye by broth microdilution assay. Particulars: H37Rv ATCC 27294, 168 h. The essentials: (§1)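 M. tuberculosis H37Rv grown in Middlebrook 7H9 with 10% OADC and 0.5% glycerol, adjusted to McFarland 1.0. Compounds were dissolved in DMF as stocks and tested at final levels of 1.56, 3.12, 6.25, 12.5, 25 and 50 in 96-well REMA. Controls were DMF-only, growth, rifampicin and isoniazid. After 7 days at 37 °C, 0.01% resazurin was added for 24 h and the colour change read.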

For another assay, the system named is Klebsiella pneumoniae. In words: Antibacterial activity against recultured Klebsiella pneumoniae after 3 to 4 days by serial plate dilution method. Particulars: for MIC: Klebsiella pneumoniae.
The next assay deals with Escherichia coli. In words: Antibacterial activity against Escherichia coli ATCC 25922 after 3 to 4 days by serial plate dilution method. The conditions noted are these: for MIC: Escherichia coli, ATCC 25922.
The next assay deals with Pseudomonas aeruginosa. Description: Antibacterial activity against Pseudomonas aeruginosa ATCC 27853 after 3 to 4 days by serial plate dilution method. Particulars: for MIC: Pseudomonas aeruginosa, ATCC 27853.
The test system of assay [2] is Mycobacterium tuberculosis. In words: Antituberculosis activity against Mycobacterium tuberculosis at MIC concentration after 7 days using resazurin dye by broth microdilution assay. The essentials: as §1
In general terms: The colour change of resazurin is a common sign of viable cells or microbes.

Values after ≈ are worked out from the molar mass of the structure shown.

Regarding `Oc1cc(F)ccc1/C=N/Nc1cc(C(F)(F)F)nc2c(C(F)(F)F)cccc12`, the “diameter of the inhibition zone (DIZ)” value in the assay with Staphylococcus aureus was determined as 13 mm; in the assay on Klebsiella pneumoniae, 13 mm; in the assay on Escherichia coli, 22 mm; in the assay with Pseudomonas aeruginosa it was 12 mm. Moreover, the MIC – broadly, the smallest concentration in the dilution series that meets the test's criterion for growth inhibition – with Staphylococcus aureus is 12.5 µg/mL (≈ 30 µM); in assay [1] it was above 50 µM; in the assay on Klebsiella pneumoniae, 12.5 µg/mL (≈ 30 µM); against Escherichia coli, 6.25 µg/mL (≈ 15 µM); with Pseudomonas aeruginosa, 12.5 µg/mL (≈ 30 µM).

Turning to `FC(F)C(F)(F)Oc1cccc(/C=N/Nc2cc(C(F)(F)F)nc3c(C(F)(F)F)cccc23)c1`, the “diameter of the inhibition zone (DIZ)” value turned out to be 22 mm in the assay on Staphylococcus aureus, 18 mm in the assay on Klebsiella pneumoniae, 21 mm in the assay on Escherichia coli and 26 mm in the assay with Pseudomonas aeruginosa. Further, the MIC against Staphylococcus aureus came out at 6.25 µg/mL (≈ 12.5 µM); in assay [1], 12.5 µM (≈ 6.24 µg/mL); in the assay on Klebsiella pneumoniae, 6.25 µg/mL (≈ 12.5 µM); in the assay with Escherichia coli, 6.25 µg/mL (≈ 12.5 µM); in the assay on Pseudomonas aeruginosa, 6.25 µg/mL (≈ 12.5 µM). In assay [2], the “inhibition (INH)” value is below 90%.

Take `COc1ccc(/C=N/Nc2cc(C(F)(F)F)nc3c(C(F)(F)F)cccc23)cc1O`: the “diameter of the inhibition zone (DIZ)” value with Staphylococcus aureus was 14 mm; with Klebsiella pneumoniae it was 12 mm; in the assay with Escherichia coli, 13 mm; in the assay with Pseudomonas aeruginosa, 15 mm. The MIC in the assay with Staphylococcus aureus is 12.5 µg/mL (≈ 29.1 µM); in assay [1], 12.5 µM (≈ 5.37 µg/mL); against Klebsiella pneumoniae, 12.5 µg/mL (≈ 29.1 µM); in the assay on Escherichia coli it was 12.5 µg/mL (≈ 29.1 µM); in the assay with Pseudomonas aeruginosa, 12.5 µg/mL (≈ 29.1 µM). For the same compound, the “inhibition (INH)” value in assay [2] is reported as below 90%.

Turning to `COc1ccc(/C=N/Nc2cc(C(F)(F)F)nc3c(C(F)(F)F)cccc23)c(F)c1`, the “diameter of the inhibition zone (DIZ)” value in the assay with Staphylococcus aureus is given as 23 mm; with Klebsiella pneumoniae, 22 mm; with Escherichia coli, 25 mm; with Pseudomonas aeruginosa, 24 mm. The MIC with Staphylococcus aureus is 6.25 µg/mL (≈ 14.5 µM); in assay [1], 6.25 µM (≈ 2.7 µg/mL); against Klebsiella pneumoniae, 6.25 µg/mL (≈ 14.5 µM); against Escherichia coli, 6.25 µg/mL (≈ 14.5 µM); against Pseudomonas aeruginosa, 6.25 µg/mL (≈ 14.5 µM). The “inhibition (INH)” value in assay [2] came to 95%.

On to `FC(F)(F)c1cc(N/N=C/c2cccs2)c2cccc(C(F)(F)F)c2n1`, for which the “diameter of the inhibition zone (DIZ)” value in the assay on Staphylococcus aureus, in the assay on Klebsiella pneumoniae, with Escherichia coli and in the assay with Pseudomonas aeruginosa was below 10 mm in each case. Also, the MIC in the assay with Staphylococcus aureus is 50 µg/mL (≈ 128 µM); in assay [1], above 50 µM; against Klebsiella pneumoniae, 50 µg/mL (≈ 128 µM); against Escherichia coli, 50 µg/mL (≈ 128 µM); against Pseudomonas aeruginosa, 50 µg/mL (≈ 128 µM).

Regarding `FC(F)(F)c1cc(N/N=C/c2cocc2Br)c2cccc(C(F)(F)F)c2n1`, the “diameter of the inhibition zone (DIZ)” value with Staphylococcus aureus, in the assay on Klebsiella pneumoniae, in the assay on Escherichia coli and in the assay on Pseudomonas aeruginosa was below 10 mm throughout. The MIC in the assay on Staphylococcus aureus was 50 µg/mL (≈ 111 µM); in assay [1] it was above 50 µM; against Klebsiella pneumoniae, 50 µg/mL (≈ 111 µM); against Escherichia coli, 50 µg/mL (≈ 111 µM); against Pseudomonas aeruginosa, 50 µg/mL (≈ 111 µM).

As to `FC(F)(F)c1cc(N/N=C/c2ccc3c(c2)CCO3)c2cccc(C(F)(F)F)c2n1`, the “diameter of the inhibition zone (DIZ)” value in the assay on Staphylococcus aureus stood at 14 mm; with Klebsiella pneumoniae, 12 mm; in the assay on Escherichia coli, 21 mm; with Pseudomonas aeruginosa, 15 mm. For the same compound, the MIC is 12.5 µg/mL (≈ 29.4 µM) with Staphylococcus aureus; 25 µM (≈ 10.6 µg/mL) in assay [1]; 12.5 µg/mL (≈ 29.4 µM) against Klebsiella pneumoniae; 6.25 µg/mL (≈ 14.7 µM) in the assay on Escherichia coli; 12.5 µg/mL (≈ 29.4 µM) with Pseudomonas aeruginosa.

`CC(=O)OCc1ccc(/C=N/Nc2cc(C(F)(F)F)nc3c(C(F)(F)F)cccc23)o1`: the “diameter of the inhibition zone (DIZ)” value in the assay with Staphylococcus aureus is on record as 10 mm; with Klebsiella pneumoniae, 11 mm; in the assay with Escherichia coli it was 20 mm; in the assay on Pseudomonas aeruginosa, 14 mm. The MIC was 12.5 µg/mL (≈ 28.1 µM) in the assay on Staphylococcus aureus; above 50 µM in assay [1]; 12.5 µg/mL (≈ 28.1 µM) in the assay on Klebsiella pneumoniae; 6.25 µg/mL (≈ 14 µM) against Escherichia coli; 12.5 µg/mL (≈ 28.1 µM) in the assay with Pseudomonas aeruginosa.

`COc1ccc2[nH]cc(/C=N/Nc3cc(C(F)(F)F)nc4c(C(F)(F)F)cccc34)c2c1`: the “diameter of the inhibition zone (DIZ)” value in the assay on Staphylococcus aureus is given as 22 mm; in the assay with Klebsiella pneumoniae it was 20 mm; in the assay with Escherichia coli, 23 mm; with Pseudomonas aeruginosa it was 25 mm. The MIC against Staphylococcus aureus is 6.25 µg/mL (≈ 13.8 µM); in assay [1] it was 25 µM (≈ 11.3 µg/mL); in the assay on Klebsiella pneumoniae, 6.25 µg/mL (≈ 13.8 µM); against Escherichia coli it was 6.25 µg/mL (≈ 13.8 µM); against Pseudomonas aeruginosa, 6.25 µg/mL (≈ 13.8 µM).

For `N#Cc1cccc(NC(=O)NNc2cc(C(F)(F)F)nc3c(C(F)(F)F)cccc23)c1`, the “diameter of the inhibition zone (DIZ)” value with Staphylococcus aureus, in the assay with Klebsiella pneumoniae, with Escherichia coli and with Pseudomonas aeruginosa was below 10 mm throughout. Further, the MIC amounted to 50 µg/mL (≈ 114 µM) against Staphylococcus aureus; 25 µM (≈ 11 µg/mL) in assay [1]; 50 µg/mL (≈ 114 µM) against Klebsiella pneumoniae; 50 µg/mL (≈ 114 µM) against Escherichia coli; 50 µg/mL (≈ 114 µM) against Pseudomonas aeruginosa.

For `CCCCCNC(=O)NNc1cc(C(F)(F)F)nc2c(C(F)(F)F)cccc12`, the “diameter of the inhibition zone (DIZ)” value in the assay with Staphylococcus aureus was 10 mm; with Klebsiella pneumoniae it was below 10 mm; in the assay on Escherichia coli, 10 mm; in the assay with Pseudomonas aeruginosa, 14 mm. In addition, the MIC was determined as 12.5 µg/mL (≈ 30.6 µM) against Staphylococcus aureus; 25 µM (≈ 10.2 µg/mL) in assay [1]; 50 µg/mL (≈ 122 µM) in the assay with Klebsiella pneumoniae; 12.5 µg/mL (≈ 30.6 µM) against Escherichia coli; 12.5 µg/mL (≈ 30.6 µM) in the assay with Pseudomonas aeruginosa.

On to `Fc1ccccc1NC(=S)NNc1cc(C(F)(F)F)nc2c(C(F)(F)F)cccc12`, for which the “diameter of the inhibition zone (DIZ)” value in the assay on Staphylococcus aureus, in the assay with Klebsiella pneumoniae, in the assay on Escherichia coli and with Pseudomonas aeruginosa was below 10 mm each time. Further, the MIC with Staphylococcus aureus is 50 µg/mL (≈ 112 µM); in assay [1], above 50 µM; against Klebsiella pneumoniae, 50 µg/mL (≈ 112 µM); with Escherichia coli it was 50 µg/mL (≈ 112 µM); in the assay with Pseudomonas aeruginosa, 50 µg/mL (≈ 112 µM).

Turning to `COCCNC(=S)NNc1cc(C(F)(F)F)nc2c(C(F)(F)F)cccc12`, the “diameter of the inhibition zone (DIZ)” value is recorded as 11 mm in the assay on Staphylococcus aureus, below 10 mm in the assay on Klebsiella pneumoniae, 10 mm with Escherichia coli and 12 mm with Pseudomonas aeruginosa. Further, the MIC with Staphylococcus aureus came out at 12.5 µg/mL (≈ 30.3 µM); in assay [1], 25 µM (≈ 10.3 µg/mL); against Klebsiella pneumoniae it was 50 µg/mL (≈ 121 µM); with Escherichia coli, 12.5 µg/mL (≈ 30.3 µM); in the assay with Pseudomonas aeruginosa, 12.5 µg/mL (≈ 30.3 µM).

As for `CC1=NN(c2cc(C(F)(F)F)nc3c(C(F)(F)F)cccc23)C(=O)C1`, the “diameter of the inhibition zone (DIZ)” value in the assay on Staphylococcus aureus is recorded as 24 mm; with Klebsiella pneumoniae it was 20 mm; in the assay on Escherichia coli it was 22 mm; in the assay with Pseudomonas aeruginosa it was 25 mm. Moreover, the MIC in the assay with Staphylococcus aureus, against Klebsiella pneumoniae, against Escherichia coli and with Pseudomonas aeruginosa was 6.25 µg/mL (≈ 17.3 µM) in each case.

On to `O=C1CC(CCc2ccc3c(c2)OCO3)=NN1c1cc(C(F)(F)F)nc2c(C(F)(F)F)cccc12`, for which the “diameter of the inhibition zone (DIZ)” value in the assay with Staphylococcus aureus is given as 22 mm; in the assay with Klebsiella pneumoniae, 22 mm; in the assay with Escherichia coli, 21 mm; with Pseudomonas aeruginosa, 24 mm. For the same compound, the MIC in the assay with Staphylococcus aureus, against Klebsiella pneumoniae, in the assay with Escherichia coli and against Pseudomonas aeruginosa was 6.25 µg/mL (≈ 12.6 µM) each time.

Regarding `O=C1CC(c2ccccc2)=NN1c1cc(C(F)(F)F)nc2c(C(F)(F)F)cccc12`, the “diameter of the inhibition zone (DIZ)” value with Staphylococcus aureus is recorded as 18 mm; in the assay with Klebsiella pneumoniae it was 10 mm; in the assay on Escherichia coli it was 10 mm; in the assay on Pseudomonas aeruginosa, 12 mm. In addition, the MIC against Staphylococcus aureus came to 6.25 µg/mL (≈ 14.8 µM); with Klebsiella pneumoniae it was 12.5 µg/mL (≈ 29.5 µM); in the assay with Escherichia coli, 12.5 µg/mL (≈ 29.5 µM); in the assay on Pseudomonas aeruginosa, 12.5 µg/mL (≈ 29.5 µM).

For `O=C1CC(c2ccncc2)=NN1c1cc(C(F)(F)F)nc2c(C(F)(F)F)cccc12`, the “diameter of the inhibition zone (DIZ)” value worked out at 20 mm with Staphylococcus aureus, 10 mm in the assay on Klebsiella pneumoniae, 10 mm in the assay with Escherichia coli and 12 mm in the assay on Pseudomonas aeruginosa. Further, the MIC against Staphylococcus aureus was determined as 6.25 µg/mL (≈ 14.7 µM); with Klebsiella pneumoniae it was 12.5 µg/mL (≈ 29.5 µM); against Escherichia coli it was 12.5 µg/mL (≈ 29.5 µM); against Pseudomonas aeruginosa, 12.5 µg/mL (≈ 29.5 µM).

For `O=C(O)c1cn(C2CC2)c2cc(N3CCNCC3)c(F)cc2c1=O` [CIPROFLOXACIN], the “diameter of the inhibition zone (DIZ)” value with Staphylococcus aureus worked out at 26 mm; in the assay on Klebsiella pneumoniae, 24 mm; in the assay on Escherichia coli, 28 mm; in the assay on Pseudomonas aeruginosa, 31 mm. This compound also gave an MIC against Klebsiella pneumoniae of 3.12 µg/mL (≈ 9.42 µM).

In the case of `NNC(=O)c1ccncc1` [ISONIAZID], it took 1.5 µM (≈ 0.206 µg/mL) to inhibit growth in assay [1] (MIC). Besides, the “inhibition (INH)” value in assay [2] amounted to 95%.

`CO[C@H]1/C=C/O[C@@]2(C)Oc3c(C)c(O)c4c(O)c(c(/C=N/N5CCN(C)CC5)c(O)c4c3C2=O)NC(=O)/C(C)=C\C=C\[C@H](C)[C@H](O)[C@@H](C)[C@@H](O)[C@@H](C)[C@H](OC(C)=O)[C@@H]1C` [RIFAMPIN]: it took 0.5 µM (≈ 0.411 µg/mL) to inhibit growth in assay [1] (MIC). In assay [2], the “inhibition (INH)” value was 99%.
